Data taken from ChEMBL document CHEMBL4428077, “Synthesis and Biological Evaluation of N-((1-(4-(Sulfonyl)piperazin-1-yl)cycloalkyl)methyl)benzamide Inhibitors of Glycine Transporter-1” (J Med Chem, 2016).
Activity calls are given as the source filed them. The calls are words filed in the database; no cut-off is given here.

Tests used:
[1] = Intrinsic clearance in human liver microsomes at 3 uM incubated up to 60 mins by LC-MS analysis; type: ADME, Microsome; settings: read-out: CLH
How it was run: (§1)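 Liver microsomes with a cofactor regeneration system and compound at 3 μM, incubated at 37 °C. Reactions were stopped at 0, 5, 15, 30, 45 and 60 min, in duplicate. Compound remaining was measured by LC-MS. ln(%remaining) was plotted against time, and the slope was normalized to protein to give CL_int. Testosterone at 10 μM served as control.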

[2] = Intrinsic clearance in rat liver microsomes at 3 uM incubated up to 60 mins by LC-MS analysis; type: ADME, Microsome; settings: read-out: CLH; how it was run: as §1
[3] = target: T1, Sodium- and chloride-dependent glycine transporter 1 (Homo sapiens, UniProt P48067); assay: Inhibition of glycine transporter-1B in human JAR cells assessed as reduction in [14C]glycine uptake preincubated for 10 mins followed by [14C]glycine addition measured after 3 hrs by scintillation proximity assay; type: cell-based
T1 sequence (P48067 whole entry): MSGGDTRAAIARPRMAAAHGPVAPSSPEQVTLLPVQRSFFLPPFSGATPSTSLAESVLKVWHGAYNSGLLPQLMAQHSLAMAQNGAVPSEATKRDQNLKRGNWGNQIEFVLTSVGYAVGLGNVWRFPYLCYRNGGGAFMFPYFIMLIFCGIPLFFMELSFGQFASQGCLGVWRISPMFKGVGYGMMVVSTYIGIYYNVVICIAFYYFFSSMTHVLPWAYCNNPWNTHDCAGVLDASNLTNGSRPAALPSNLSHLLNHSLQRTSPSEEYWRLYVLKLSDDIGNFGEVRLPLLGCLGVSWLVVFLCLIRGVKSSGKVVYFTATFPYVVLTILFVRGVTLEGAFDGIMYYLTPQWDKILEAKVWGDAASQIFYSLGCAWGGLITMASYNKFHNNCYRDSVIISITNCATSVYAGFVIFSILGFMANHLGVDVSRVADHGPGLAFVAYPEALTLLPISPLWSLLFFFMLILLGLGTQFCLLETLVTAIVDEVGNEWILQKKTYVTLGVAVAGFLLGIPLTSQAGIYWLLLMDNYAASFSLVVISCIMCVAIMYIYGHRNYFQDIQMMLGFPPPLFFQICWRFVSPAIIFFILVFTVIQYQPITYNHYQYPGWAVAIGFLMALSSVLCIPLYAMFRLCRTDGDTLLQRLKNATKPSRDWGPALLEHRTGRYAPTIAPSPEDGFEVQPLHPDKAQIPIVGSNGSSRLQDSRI
How it was run: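 Whole-cell SPA in JAR cells, which endogenously express hGlyT-1b. Cells (50,000 per well) were attached overnight in RPMI/10% FBS at 37 °C, 5% CO₂. [¹⁴C]glycine was then added and incubated 3 h at 37 °C. The assay window was set with unlabeled glycine. A reference standard ran on each plate. IC₅₀ values are means of n ≥ 2.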

[4] = Metabolic stability in rat liver microsomes assessed as parent compound remaining at 3 uM incubated for 15 mins by LC-MS analysis; type: ADME, Microsome; settings: for remaining at 0.25 h, 3 µM: liver microsomes, read-out: Stability
How it was run: (§2)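 Liver microsomes incubated with compound at 3 μM for 15 min. Parent compound remaining was quantified by LC-MS.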

[5] = Metabolic stability in human liver microsomes assessed as parent compound remaining at 3 uM incubated for 15 mins by LC-MS analysis; type: ADME, Microsome; settings: for remaining at 0.25 h, 3 µM: liver microsomes, read-out: Stability; for Stability: microsomes, 0.25 h, 3 µM; how it was run: as §2
[6] = target: T2, Sodium- and chloride-dependent glycine transporter 2 (Homo sapiens, UniProt Q9Y345); assay: Inhibition of human glycine transporter-2 expressed in HEK293 cells assessed as reduction in [14C]glycine uptake preincubated for 10 mins followed by [14C]glycine addition measured after 3 hrs by scintillation proximity assay; type: cell-based
T2 sequence (Q9Y345 whole entry): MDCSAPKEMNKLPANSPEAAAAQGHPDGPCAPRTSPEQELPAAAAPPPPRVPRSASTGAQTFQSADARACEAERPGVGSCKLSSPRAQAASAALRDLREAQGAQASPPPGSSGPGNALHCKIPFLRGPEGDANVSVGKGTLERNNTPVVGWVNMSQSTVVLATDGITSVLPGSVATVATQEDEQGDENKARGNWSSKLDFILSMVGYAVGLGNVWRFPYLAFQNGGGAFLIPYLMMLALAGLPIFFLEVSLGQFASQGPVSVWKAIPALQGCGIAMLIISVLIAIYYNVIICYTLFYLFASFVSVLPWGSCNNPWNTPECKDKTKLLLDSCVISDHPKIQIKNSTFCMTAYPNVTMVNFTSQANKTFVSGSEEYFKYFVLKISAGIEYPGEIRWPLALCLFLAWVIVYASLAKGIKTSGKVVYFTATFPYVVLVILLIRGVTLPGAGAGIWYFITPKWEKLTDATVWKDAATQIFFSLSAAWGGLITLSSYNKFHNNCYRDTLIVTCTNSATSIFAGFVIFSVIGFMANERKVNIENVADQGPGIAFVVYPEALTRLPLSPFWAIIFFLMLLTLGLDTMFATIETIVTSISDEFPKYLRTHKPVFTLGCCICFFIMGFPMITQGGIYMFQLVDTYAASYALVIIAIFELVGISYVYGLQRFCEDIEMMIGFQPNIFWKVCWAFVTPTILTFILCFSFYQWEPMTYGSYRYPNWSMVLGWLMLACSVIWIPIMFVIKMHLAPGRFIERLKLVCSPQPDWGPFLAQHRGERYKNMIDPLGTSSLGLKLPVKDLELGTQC
How it was run: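 HEK293 cells stably transfected with GlyT-2 (Geneticin-selected polyclonal population) were plated on poly-L-lysine-coated plates in DMEM/10% FBS and incubated overnight. The [¹⁴C]glycine uptake SPA was then run as for JAR cells: uptake buffer, 10 min room-temperature preincubation, 3 h incubation at 37 °C.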

[7] = target: T3, Sodium- and chloride-dependent glycine transporter 1 (Homo sapiens) (UniProt P48067); assay: Competitive inhibition of glycine transporter-1 (unknown origin) expressed in HEK293 cells at 0.62 to 17 nM in presence of [3H]glycine by scintillation proximity assay; type: cell-based
T3 sequence (whole entry): T1 sequence (P48067 whole entry)
How it was run: (§3)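 Whole-cell SPA glycine transport with transfected HEK-293 cells expressing GlyT-1. Increasing [³H]-glycine concentrations were run at several fixed inhibitor concentrations to derive B_max and K_d for glycine and judge the binding mode.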

[8] = Metabolic stability in human liver microsomes assessed as parent compound remaining at 3 uM incubated for 60 mins by LC-MS analysis; type: ADME, Microsome; settings: read-out: Stability
[9] = system: Cynomolgus monkey; assay: In vivo inhibition of glycine transporter-1 in cynomolgus monkey assessed as increase in CSF glycine level at 0.3 to 10 mg/kg, po measured at 2 to 4 hrs post dose by LC-MS/MS analysis; type: functional, organism-based; settings: Macaca fascicularis
How it was run: (§4)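 Cynomolgus monkeys, n = 3 per group, given oral doses of 0.4, 1.5, 4.7 or 15.7 μmol/kg. Vehicle was 5% Solutol / 20% Captisol in 25 mM PBS, pH 2. CSF (about 0.30 mL) was drawn through subcutaneous ports with a sterile Huber needle predose and at 0.5, 1, 2, 3, 4, 8, 12 and 24 h. Matched blood was taken at each time. Mean ± SD.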

[10] = system: Cynomolgus monkey; assay: In vivo inhibition of glycine transporter-1 in cynomolgus monkey assessed as increase in CSF glycine level at 0.3 to 10 mg/kg, po measured at 24 hrs post dose by LC-MS/MS analysis; type: functional, organism-based; settings: Macaca fascicularis; how it was run: as §4
[11] = target: T3, Sodium- and chloride-dependent glycine transporter 1 (Homo sapiens); assay: Competitive inhibition of glycine transporter-1 (unknown origin) expressed in HEK293 cells at 12 to 108 nM in presence of [3H]glycine by scintillation proximity assay; type: cell-based; how it was run: as §3

Compound | IC50 [3] [nM] | remaining at 0.25 h, 3 µM [4] [%] | remaining at 0.25 h, 3 µM [5] [%] | IC50 [6] [nM] | further results
CCCS(=O)(=O)N1CCN(C2(CNC(=O)c3ccc(C(F)(F)F)cc3Cl)CCC(F)(F)CC2)CC1 | 12.6 | – | – | – | microsomal CLint at 3 µM [1]: 16 µL/min/mg; microsomal CLint at 3 µM [2]: 11 µL/min/mg
Cn1cnc(S(=O)(=O)N2CCN(C3(CNC(=O)c4ccc(Cl)cc4Cl)CCC(F)(F)CC3)CC2)c1 | 5.29 | 88 | 30 | > 75000 | –
Cn1cc(S(=O)(=O)N2CCN(C3(CNC(=O)c4ccc(Cl)cc4Cl)CCCCC3)CC2)nn1 | 1.54 | – | 0 | > 75000 | –
CCCS(=O)(=O)N1CCN(C2(CNC(=O)c3ccc(F)cc3Cl)CCC(F)(F)CC2)CC1 | 38.4 | – | – | > 75000 | –
CC(NC(=O)c1ccc(C(F)(F)F)cc1Cl)C1(N2CCN(S(=O)(=O)c3cn(C)nn3)CC2)CCC(F)(F)CC1.Cl (single isomer, unassigned; (-)) | – | – | – | – | Stability [5]: 51%
CC(NC(=O)c1ccc(C(F)(F)F)cc1Cl)C1(N2CCN(S(=O)(=O)c3cn(C)nn3)CC2)CCC(F)(F)CC1.Cl (racemic) | 1.03 | – | – | – | Stability ([4]; microsomes, 0.25 h, 3 µM): 66%; Stability [5]: 54%
Cn1cnc(S(=O)(=O)N2CCN(C3(CNC(=O)c4ccc(F)cc4Cl)CCC(F)(F)CC3)CC2)c1 | 5.09 | 100 | 85 | – | –
Nc1cccc(Cl)c1C(=O)NCC1(N2CCN(S(=O)(=O)Cc3ccccc3)CC2)CCCCC1 | 9360 | – | – | > 75000 | –
CCCS(=O)(=O)N1CCN(C2(CNC(=O)c3c(C)cc(F)cc3OC)CCC(F)(F)CC2)CC1 | 28.5 | – | – | > 75000 | –
CN(CC[C@@H](Oc1ccc(-c2ccccc2)cc1)c1ccc(F)cc1)CC(=O)O | – | – | – | – | inhibition [7]: inactive
Cn1cc(S(=O)(=O)N2CCN(C3(CNC(=O)c4ccc(Cl)cc4Cl)CCC(F)(F)CC3)CC2)nn1 | 1.24 | 80 | 46 | – | –
Cn1cc(S(=O)(=O)N2CCN(C3(CNC(=O)c4c(Cl)cccc4OC(F)(F)F)CCC(F)(F)CC3)CC2)nn1 | 0.726 | 87 | 24 | > 75000 | –
Cn1cnc(S(=O)(=O)N2CCN(C3(CNC(=O)c4ccc(C(F)(F)F)cc4Cl)CCC(F)(F)CC3)CC2)c1 | 2.35 | 90 | 60 | > 75000 | –
Cn1cc(S(=O)(=O)N2CCN(C3(CNC(=O)c4c(F)cccc4F)CCC(F)(F)CC3)CC2)nn1 | 5.1 | 95 | 64 | – | –
Cn1cnc(S(=O)(=O)N2CCN(C3(CNC(=O)c4ccc(Cl)cc4Cl)CCCCC3)CC2)c1 | 2.14 | – | – | – | remaining at 1 h, 3 µM [8]: 5%
CC(NC(=O)c1ccc(C(F)(F)F)cc1Cl)C1(N2CCN(S(=O)(=O)c3cn(C)nn3)CC2)CCC(F)(F)CC1 (single isomer, unassigned; (+)) | – | – | – | – | inhibition [9]: Active; inhibition [10]: inactive; inhibition [11]: Active
Cn1cnc(S(=O)(=O)N2CCN(C3(CNC(=O)c4c(Cl)cccc4OC(F)(F)F)CCC(F)(F)CC3)CC2)c1 | 1.49 | 91 | 9.2 | > 75000 | –
CCCS(=O)(=O)N1CCN(C2(CNC(=O)c3c(Cl)cccc3Cl)CCC(F)(F)CC2)CC1 | 42.4 | – | – | > 75000 | microsomal CLint at 3 µM [1]: 3.8 µL/min/mg; microsomal CLint at 3 µM [2]: 4.3 µL/min/mg

Second part, led by results:

IC50 [3] [nM] | remaining at 0.25 h, 3 µM [4] [%] | remaining at 0.25 h, 3 µM [5] [%] | IC50 [6] [nM] | Compound | further results
– | – | – | > 75000 | CC(C)CS(=O)(=O)N1CCN(C2(CNC(=O)c3c(N)cccc3Cl)CCCCC2)CC1 | –
29 | – | – | > 75000 | CCCS(=O)(=O)N1CCN(C2(CNC(=O)c3c(Cl)cccc3OC(F)(F)F)CCC(F)(F)CC2)CC1 | –
146 | – | – | > 75000 | Cn1cc(S(=O)(=O)N2CCN(C3(CNC(=O)c4ccc(Cl)cc4Cl)CCCCC3)CC2)cn1 | –
0.733 | 95 | 64 | – | Cn1cc(S(=O)(=O)N2CCN(C3(CNC(=O)c4ccc(C(F)(F)F)cc4C(F)(F)F)CCC(F)(F)CC3)CC2)nn1 | –
5.56 | 94 | 22 | > 75000 | Cn1cnc(S(=O)(=O)N2CCN(C3(CNC(=O)c4c(Cl)cccc4Cl)CCC(F)(F)CC3)CC2)c1 | –
8.4 | – | – | > 75000 | CCCS(=O)(=O)N1CCN(C2(CNC(=O)c3ccc(C(F)(F)F)cc3C(F)(F)F)CCC(F)(F)CC2)CC1 | microsomal CLint at 3 µM [1]: 19 µL/min/mg; microsomal CLint at 3 µM [2]: 4.9 µL/min/mg
18.3 | 92 | 72 | > 75000 | Cn1cnc(S(=O)(=O)N2CCN(C3(CNC(=O)c4c(F)cccc4F)CCC(F)(F)CC3)CC2)c1 | –
1.27 | 91 | 33 | > 75000 | Cn1cc(S(=O)(=O)N2CCN(C3(CNC(=O)c4c(Cl)cccc4Cl)CCC(F)(F)CC3)CC2)nn1 | –
1.14 | 100 | 69 | – | Cn1cc(S(=O)(=O)N2CCN(C3(CNC(=O)c4ccc(F)cc4Cl)CCC(F)(F)CC3)CC2)nn1 | –
